pIC50: −log10 of the molar value. Activity calls are given as the source filed them. The rule behind the calls is not given here.
Key:
[1] = biological target: T1, Polyunsaturated fatty acid 5-lipoxygenase (Homo sapiens, UniProt P09917); experiment: Inhibition of human recombinant 5-LOX expressed in Escherichia coli BL21 using arachidonic acid as substrate assessed as LTB4 formation preincubated for 15 mins measured after 10 mins by HPLC analysis
T1 sequence (P09917 whole entry): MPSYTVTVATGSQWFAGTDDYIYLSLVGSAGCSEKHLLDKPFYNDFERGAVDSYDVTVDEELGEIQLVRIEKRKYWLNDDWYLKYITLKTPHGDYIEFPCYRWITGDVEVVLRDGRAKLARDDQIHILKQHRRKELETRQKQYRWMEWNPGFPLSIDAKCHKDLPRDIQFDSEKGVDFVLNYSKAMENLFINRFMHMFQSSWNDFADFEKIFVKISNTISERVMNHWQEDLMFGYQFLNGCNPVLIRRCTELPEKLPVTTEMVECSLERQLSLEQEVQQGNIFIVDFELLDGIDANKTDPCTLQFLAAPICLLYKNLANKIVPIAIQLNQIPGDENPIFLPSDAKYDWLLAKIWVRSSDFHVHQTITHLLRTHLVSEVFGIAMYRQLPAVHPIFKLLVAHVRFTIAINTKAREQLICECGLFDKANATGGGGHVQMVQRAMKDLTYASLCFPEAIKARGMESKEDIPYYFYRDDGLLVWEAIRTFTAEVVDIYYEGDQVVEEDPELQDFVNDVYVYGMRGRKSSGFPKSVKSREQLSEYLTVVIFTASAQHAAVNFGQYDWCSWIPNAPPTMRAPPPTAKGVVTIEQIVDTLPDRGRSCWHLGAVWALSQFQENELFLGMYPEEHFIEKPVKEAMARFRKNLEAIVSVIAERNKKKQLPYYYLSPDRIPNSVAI
Method in brief: (§1)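 Human recombinant 5-LOX expressed in E. coli BL21 (pT3-5LO) at 37 °C, purified, and used immediately. 0.5 µg enzyme in PBS/EDTA preincubated with compound for 15 min at 4 °C, then prewarmed 30 s at 37 °C. Reaction started with 2 mM CaCl₂ plus 20 µM arachidonic acid, run 10 min at 37 °C, and metabolites analyzed by HPLC. Mean ± S.E.M., n = 3–4.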

[2] = biological target: T1, Polyunsaturated fatty acid 5-lipoxygenase; experiment: Inhibition of 5-LOX in human intact polymorphonuclear leukocytes preincubated for 15 mins with CaCl2, A23187 measured after 10 mins by HPLC analysis
Method in brief: (§2)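 Human PMNL isolated from blood of healthy adult donors. 5 × 10⁶ cells in 1 ml PG buffer preincubated with compound for 15 min at 37 °C, then stimulated with 1 mM CaCl₂ plus 2.5 µM A23187. After 10 min at 37 °C, stopped with methanol, centrifuged, and supernatant products analyzed by HPLC. Mean ± S.E.M., n = 3–4.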

Mus musculus [3] = experiment: Antiinflammatory activity in ICR mouse assessed as reduction in carrageenan-induced paw oedema volume at 1 to 4 mg/kg, ip administered 30 mins before carrageenan challenge measured after 2 to 4 hrs by hydroplethysmometer relative to vehicle-treated control; assay type: functional, organism-based
Method in brief: (§3)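 Male ICR mice, 8 weeks, housed 5 per cage with 12:12 h light:dark cycle, 22 ± 1 °C, 60 ± 10% humidity, acclimatized at least 1 week. Compounds given i.p. (1–4 mg/kg; zileuton reference 20 mg/kg) 30 min before intraplantar carrageenan. Hind paw volume increase (oedema) followed for 6 h versus vehicle-treated group. Mean ± SEM, n = 6–8 per group.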

Mus musculus [4] = experiment: Antiinflammatory activity in ICR mouse assessed as reduction in carrageenan-induced paw oedema volume at 4 mg/kg, ip administered 30 mins before carrageenan challenge measured after 4 hrs by hydroplethysmometer; assay type: functional; parameters: scale not given: the % may be the effect or the level left; method in brief: as §3
Prostaglandin E synthase = biological target: T2, Prostaglandin E synthase (Homo sapiens, UniProt O14684); experiment: Inhibition of IL-1beta-activated m-PGES-1 in microsome of human A549 cells assessed as PGE2 formation preincubated for 15 mins followed by PGH2 addition measured after 1 min by RP-HPLC analysis; assay type: cell-based
T2 sequence (O14684 whole entry): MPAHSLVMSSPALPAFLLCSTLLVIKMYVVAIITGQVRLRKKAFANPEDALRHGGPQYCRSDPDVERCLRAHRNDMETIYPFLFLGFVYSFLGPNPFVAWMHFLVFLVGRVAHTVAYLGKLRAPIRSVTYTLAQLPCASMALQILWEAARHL
Method in brief: (§4)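 Microsomes from A549 cells prepared by sonication and differential centrifugation (10,000 g, then 174,000 g), stored at −80 °C. Diluted in 0.1 M potassium phosphate pH 7.4 with 2.5 mM glutathione and preincubated with compound (DMSO vehicle, 1% final) 15 min at 4 °C. Started with 20 µM PGH₂ (final), run 1 min at 4 °C, stopped with FeCl₂/citric acid plus 11β-PGE₂ internal standard. PGE₂ isolated by C18 SPE and quantified by RP-HPLC with UV at 195 nm. IC50 from three determinations at 0.1, 1 and 10 µM.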

[5] = biological target: T3, Polyunsaturated fatty acid 5-lipoxygenase (Homo sapiens) (UniProt P09917); experiment: Inhibition of human recombinant 5-LOX expressed in Escherichia coli BL21 using arachidonic acid as substrate assessed as remaining enzyme activity by measuring LTB4 formation at 1 uM preincubated for 15 mins measured after 10 mins by HPLC analysis; method in brief: as §1
T3 sequence (whole entry): T1 sequence (P09917 whole entry)

Mus musculus [6] = experiment: Antiinflammatory activity in ICR mouse assessed as reduction in carrageenan-induced paw oedema volume at 20 mg/kg, ip administered 30 mins before carrageenan challenge measured after 0 to 6 hrs by hydroplethysmometer; assay type: functional; parameters: scale not given: the % may be the effect or the level left; method in brief: as §3
[7] = biological target: T3, Polyunsaturated fatty acid 5-lipoxygenase (Homo sapiens); experiment: Inhibition of human recombinant 5-LOX expressed in Escherichia coli BL21 using arachidonic acid as substrate assessed as remaining enzyme activity by measuring LTB4 formation at 10 uM preincubated for 15 mins measured after 10 mins by HPLC analysis; method in brief: as §1
[8] = biological target: T3, Polyunsaturated fatty acid 5-lipoxygenase (Homo sapiens); experiment: Inhibition of 5-LOX in human intact polymorphonuclear leukocytes assessed as remaining enzyme activity at 10 uM preincubated for 15 mins with CaCl2, A23187 measured after 10 mins by HPLC analysis; method in brief: as §2
[9] = biological target: T4, Prostaglandin E synthase (Homo sapiens) (UniProt O14684); experiment: Inhibition of IL-1beta-activated m-PGES-1 in microsome of human A549 cells assessed as remaining enzyme activity by measuring PGE2 formation at 10 uM preincubated for 15 mins followed by PGH2 addition measured after 1 min by RP-HPLC analysis; assay type: cell-based; method in brief: as §4
T4 sequence (whole entry): T2 sequence (O14684 whole entry)

[10] = biological target: T4, Prostaglandin E synthase (Homo sapiens); experiment: Inhibition of IL-1beta-activated m-PGES-1 in microsome of human A549 cells assessed as PGE2 formation at 10 uM preincubated for 15 mins followed by PGH2 addition measured after 1 min by RP-HPLC analysis; assay type: cell-based; method in brief: as §4

In the case of `CCOC(=O)c1c(CSc2ccccc2C)[nH]c2c1cc(O)c1ccccc12`, the pIC50 [1] was 6.48 and the pIC50 [2] was 6.59.

In the case of `CCOC(=O)c1c(CSc2cc(Cl)cc(Cl)c2)[nH]c2c1cc(O)c1ccccc12`, the pIC50 [1] was 6.66, the Activity (Mus musculus [3]) was “Active” and the pIC50 [2] was 6.62. It also gave an Activity (Mus musculus [4]) of 60% and a pIC50 (Prostaglandin E synthase) of 4.86.

Work on `CCOC(=O)c1c(CSc2ccccc2Cl)[nH]c2c1cc(OC)c1ccccc12` yielded a pIC50 [1] of 5.76 and a pIC50 [2] of 5.94.

Work on `CCOC(=O)c1c(CSc2ccccc2Cl)[nH]c2c1cc(OCC)c1ccccc12` yielded a pIC50 [1] of 5.69 and a pIC50 [2] of 5.90.

Work on `CCOC(=O)c1c(CSc2cc(C)cc(C)c2)[nH]c2c1cc(O)c1ccccc12` yielded a pIC50 [1] of under 6.00, an Activity [5] of 63% and a pIC50 [2] of 6.54.

Compound `CC(c1cc2ccccc2s1)N(O)C(N)=O` (configuration not stated) [ZILEUTON] has an Activity (Mus musculus [6]) of 38.2%.

Work on `CCOC(=O)c1c(CSc2ccccc2Cl)n(CC)c2c1cc(OCC)c1ccccc12` yielded a pIC50 [1] of under 5.00, an Activity [7] of 99.4% and an Activity [8] of 95.5%. It also gave a pIC50 [2] of under 5.00.

In the case of `CCOC(=O)c1c(CSc2c(C)cc(C)cc2C)n(C)c2ccc(O)cc12`, the Activity [9] was 87.3%, the Activity (Mus musculus [4]) was 60.9% and the inhibition [10] was 27.8%.

`CCOC(=O)c1c(CSc2cccc(Cl)c2Cl)[nH]c2c1cc(O)c1ccccc12` gave a pIC50 [1] of under 6.00, an Activity [5] of 72% and a pIC50 [2] of 6.18.

In the case of `CCOC(=O)c1c(CSc2cccc(Cl)c2)[nH]c2c1cc(O)c1ccccc12`, the pIC50 [1] was under 6.00, the Activity [5] was 63.8% and the pIC50 [2] was 6.59.

For `CCOC(=O)c1c(CSc2c(C)cccc2C)[nH]c2c1cc(O)c1ccccc12`, the pIC50 [1] was under 6.00, the Activity [5] was 65.9% and the pIC50 [2] was 6.77.

Work on `CCOC(=O)c1c(CSc2ccc(Cl)c(Cl)c2)[nH]c2c1cc(O)c1ccccc12` yielded a pIC50 [1] of 6.03 and a pIC50 [2] of 6.63.

With `CCOC(=O)c1c(CSc2c(Cl)cccc2Cl)[nH]c2c1cc(O)c1ccccc12` the pIC50 [1] was 6.77, the Activity (Mus musculus [3]) was “inactive” and the pIC50 [2] was 6.72. It also gave an Activity (Mus musculus [4]) of 9.1% and a pIC50 (Prostaglandin E synthase) of 5.88.

With `CCOC(=O)c1c(CSc2c(C)cc(C)cc2C)[nH]c2c1cc(O)c1ccccc12` the pIC50 [1] was 6.70, the pIC50 [2] was 6.43 and the Activity (Mus musculus [4]) was 77.4%. For the same compound, the pIC50 (Prostaglandin E synthase) was 5.71.

`CCOC(=O)c1c(CSc2ccccc2Cl)n(C)c2c1cc(O)c1ccccc12` showed a pIC50 [1] of under 5.00, an Activity [7] of 81.4% and an Activity [8] of 61.9%. It also gave a pIC50 [2] of under 5.00.

Compound `CCOC(=O)c1c(CSc2ccccc2Cl)n(C)c2c1cc(OC)c1ccccc12` has a pIC50 [1] of under 5.00, an Activity [7] of 98.7% and an Activity [8] of 97.6%. The pIC50 [2] was under 5.00.

`CCOC(=O)c1c(CSc2ccccc2Cl)[nH]c2c1cc(O)c1ccccc12` showed a pIC50 [1] of 6.09 and a pIC50 [2] of 6.74.

— ChEMBL document CHEMBL3758140, “Exploring the role of chloro and methyl substitutions in 2-phenylthiomethyl-benzoindole derivatives for 5-LOX enzyme inhibition” (Eur J Med Chem, 2016)
